Results on five molecules are retold here after ChEMBL document CHEMBL2029207, “Vascular barrier protective effects of eckol and its derivatives” (Bioorg Med Chem Lett, 2012).

The test system of data set [1] is HUVEC. Nature of the data set: Antiinflammatory activity in HUVEC cells assessed as inhibition of LPS-induced hyperpermeability at 10 uM relative to LPS. The format is functional. The conditions noted are these: Homo sapiens. The method, boiled down: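 Primary HUVECs were stimulated with LPS at 100 ng/ml, with or without test agent. Permeability was read as albumin flux across the monolayer in a dual-chamber system, by ELISA at OD650. Percent inhibition is relative to LPS alone, with PBS as the negative control and kaempferol-3-O-sophoroside as the positive control. Values are mean ± S.D. of three experiments.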

The test system of data set [2] is HUVEC. The experiment in a line: Antiinflammatory activity in HUVEC cells assessed as inhibition of LPS-induced monocyte migration at 10 uM relative to LPS. The format is functional. The conditions noted are these: Homo sapiens. The procedure, abridged:
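Monocyte transendothelial migration was measured across HUVECs stimulated with LPS at 100 ng/ml. The read-out was a migration index, with percent inhibition calculated against LPS alone. Controls were PBS (negative) and kaempferol-3-O-sophoroside (positive). Values are mean ± S.D. of three independent experiments.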

The species entered for data set [3] is Mus musculus. The experiment in a line: Antiinflammatory activity in mouse assessed as inhibition of CMC-Na-induced leukocyte migration into peritoneal cavity at 10 uM relative to CMC-Na. The format is functional. The method, boiled down:
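Mice received 1.0% CMC–Na to induce leukocyte migration, with or without test agent. Leukocytes recovered from the peritoneal cavity were counted (×10^6). Percent inhibition is relative to CMC–Na alone, with PBS and kaempferol-3-O-sophoroside as controls. Values are mean ± S.D. of three experiments.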

For data set [4], the species on record is Mus musculus. The experiment in a line: Antiinflammatory activity in mice assessed as inhibition of acetic acid-induced hyperpermeability at 10 uM relative to acetic acid.
For data set [5], the system named is HUVEC. The experiment in a line: Cytotoxicity against HUVEC cells assessed as decrease in cell viability up to 20 uM after 24 hrs. Conditions: human. It counts as cell-based. The procedure, abridged: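 HUVECs were exposed to each agent for 24 h and then assessed in cell viability assays.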
Data set [6] concerns HUVEC. The experiment in a line: Antiinflammatory activity in HUVEC cells assessed as inhibition of […]-induced monocyte binding to endothelial cells at 10 uM relative to control. The conditions noted are these: Homo sapiens.

Active and inactive are the calls of the source. The rule behind the calls is not given here.

What is called inhibition is the relative decrease from the control value, in per cent. For the molecule `O=c1c(O[C@@H]2O[C@H](CO)[C@@H](O)[C@H](O)[C@H]2O[C@@H]2O[C@H](CO)[C@@H](O)[C@H](O)[C@H]2O)c(-c2ccc(O)cc2)oc2cc(O)cc(O)c12`, the inhibition at 10 µM in the data set on HUVEC [1] was 76.6%; in the data set with HUVEC [2], 69.5%; in the data set filed under Mus musculus [4], 73.9%. Also, the “inhibition (INH)” value in the data set filed under Mus musculus [3] is reported as 69.6%.

For the molecule `CC(=O)Oc1cc(OC(C)=O)cc(Oc2c(OC(C)=O)cc(OC(C)=O)c3c2Oc2c(OC(C)=O)cc(Oc4c(OC(C)=O)cc(Oc5c(OC(C)=O)cc(OC(C)=O)c6c5Oc5c(OC(C)=O)cc(OC(C)=O)cc5O6)cc4OC(C)=O)cc2O3)c1`, the inhibition at 10 µM in the data set with HUVEC [1] amounted to 49.5%; in the data set on HUVEC [2], 50.3%; in the data set listed under Mus musculus [4], 59.5%. The Activity result in the data set on HUVEC [5] is “Non-toxic”. Moreover, the “inhibition (INH)” value in the data set filed under Mus musculus [3] was found to be 56.7%.

Consider `COc1cc(OC)cc(Oc2c(OC)cc(OC)c3c2Oc2c(OC)cc(Oc4c(OC)cc(Oc5c(OC)cc(OC)c6c5Oc5c(OC)cc(OC)cc5O6)cc4OC)cc2O3)c1`, for which the inhibition at 10 µM in the data set with HUVEC [1] was 33%; in the data set on HUVEC [2], 37.6%; in the data set filed under Mus musculus [4], 34.7%. In addition, the Activity result with HUVEC [5] was “Non-toxic”. Moreover, the “inhibition (INH)” value in the data set listed under Mus musculus [3] came out at 32.4%.

Turning to `Oc1cc(O)cc(Oc2c(O)cc(O)c3c2Oc2c(O)cc(Oc4c(O)cc(Oc5c(O)cc(O)c6c5Oc5c(O)cc(O)cc5O6)cc4O)cc2O3)c1` [DIECKOL], the inhibition at 10 µM worked out at 74.9% in the data set on HUVEC [1], 71.3% in the data set with HUVEC [2] and 74.4% in the data set listed under Mus musculus [4]. Further, the Activity result with HUVEC [5] is on record as “Non-toxic”. Besides, the “inhibition (INH)” value in the data set filed under Mus musculus [3] is 69.9%.

For the molecule `Oc1cc(O)cc(Oc2c(O)cc(O)c3c2Oc2c(O)cc(O)cc2O3)c1` [ECKOL], the results for the inhibition at 10 µM in the data set on HUVEC [1], in the data set with HUVEC [2] and in the data set filed under Mus musculus [4] were 56.5%, 59.6% and 52%, respectively. Moreover, in the data set with HUVEC [5], the Activity entry is given as “Non-toxic”. Besides, the “inhibition (INH)” value in the data set listed under Mus musculus [3] is given as 61.7%. Moreover, the inhibition result in the data set with HUVEC [6] is “Active”.
